ChEMBL document CHEMBL4265982, “Hybrid compounds from chalcone and 1,2-benzothiazine pharmacophores as selective inhibitors of alkaline phosphatase isozymes” (Eur J Med Chem, 2018)
Active and inactive are the calls of the source. The calls are words filed in the database; no cut-off is given here.

Columns and labels:
[1] = target: T1, Alkaline phosphatase, tissue-nonspecific isozyme (Homo sapiens, UniProt P05186); assay: Inhibition of human TNAP expressed in African green monkey COS7 cell membranes using CDP-star as substrate pretreated for 5 to 10 mins followed by substrate addition and measured after 15 to 20 mins by […]
T1 sequence (P05186 whole entry): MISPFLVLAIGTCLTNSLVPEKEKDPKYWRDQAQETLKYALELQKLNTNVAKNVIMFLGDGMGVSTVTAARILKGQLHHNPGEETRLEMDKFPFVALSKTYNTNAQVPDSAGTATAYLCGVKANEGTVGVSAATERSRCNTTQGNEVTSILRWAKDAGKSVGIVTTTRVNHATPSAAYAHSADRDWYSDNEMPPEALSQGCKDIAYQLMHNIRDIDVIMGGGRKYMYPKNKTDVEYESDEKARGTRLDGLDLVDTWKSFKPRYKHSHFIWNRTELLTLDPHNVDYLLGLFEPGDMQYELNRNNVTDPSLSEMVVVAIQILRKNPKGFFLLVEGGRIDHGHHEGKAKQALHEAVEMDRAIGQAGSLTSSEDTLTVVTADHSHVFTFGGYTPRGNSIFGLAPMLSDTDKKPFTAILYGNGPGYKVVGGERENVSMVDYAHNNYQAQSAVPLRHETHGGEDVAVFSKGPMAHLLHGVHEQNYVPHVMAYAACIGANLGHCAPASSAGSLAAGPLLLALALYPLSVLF

[2] = target: T2, Intestinal-type alkaline phosphatase (Homo sapiens, UniProt P09923); assay: Inhibition of human IAP expressed in African green monkey COS7 cell membranes using CDP-star as substrate pretreated for 5 to 10 mins followed by substrate addition and measured after 15 to 20 mins by […]
Procedure, shortened: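 Enzyme from transfected COS-7 lysates (h-TNAP 46 ng/well, h-IAP 57 ng/well), stored with 7.5% glycerol at -80 °C. Inhibitor tested up to 200 μM, final DMSO 1%, in 3 M DEA pH 9.8 with 2.5 mM MgCl2 and 0.05 mM ZnCl2. Preincubation 37 °C for 5–10 min, then CDP-Star added. Luminescence read after 15–20 min. IC50 from curve fitting, mean ± SEM, n = 3.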
Target sequence in this assay (P09923 whole entry): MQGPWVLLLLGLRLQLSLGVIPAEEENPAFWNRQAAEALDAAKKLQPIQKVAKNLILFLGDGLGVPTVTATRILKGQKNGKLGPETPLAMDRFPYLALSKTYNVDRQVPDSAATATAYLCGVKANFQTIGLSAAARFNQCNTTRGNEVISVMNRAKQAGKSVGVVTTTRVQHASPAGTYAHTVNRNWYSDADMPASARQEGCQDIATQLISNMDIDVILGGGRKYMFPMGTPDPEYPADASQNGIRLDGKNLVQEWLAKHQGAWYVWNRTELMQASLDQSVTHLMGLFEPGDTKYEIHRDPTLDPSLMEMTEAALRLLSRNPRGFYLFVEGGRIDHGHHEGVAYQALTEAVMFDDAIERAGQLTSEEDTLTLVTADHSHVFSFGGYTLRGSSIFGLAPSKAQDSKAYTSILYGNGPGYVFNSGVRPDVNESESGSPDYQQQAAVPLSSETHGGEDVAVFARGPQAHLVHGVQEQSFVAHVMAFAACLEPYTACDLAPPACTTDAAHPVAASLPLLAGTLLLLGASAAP

Homo sapiens = organism: Homo sapiens; assay: Selectivity index, ratio of IC50 for human TNAP expressed in African green monkey COS7 cell membranes to IC50 for human IAP expressed in African green monkey COS7 cell membranes
Procedure, shortened: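 Ratio of IC50 at h-TNAP to IC50 at h-IAP. Each IC50 is from the CDP-Star luminescence assay on lysates of transfected COS-7 cells, pH 9.8 DEA buffer. Index > 1 means selectivity for h-IAP; < 1 means selectivity for h-TNAP.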

HeLa = assay: Cytotoxicity against human HeLa cells assessed as cell growth inhibition at 100 uM after 24 hrs by MTT assay; assay type: functional; conditions: read-out: GI
Procedure, shortened: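 HeLa cells seeded overnight at 2.5 × 10⁴ cells/mL, then exposed to compound (final 100 μM) for 24 h at 37 °C. MTT (5 μg/well) added for 4 h, then solubilised with 50% isopropanol/10% SDS. OD read at 570 nm minus 690 nm background. Percent inhibition relative to untreated control; triplicate, mean of three independent experiments ± SEM.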

[3] = target: T2, Intestinal-type alkaline phosphatase; assay: Competitive inhibition of human IAP expressed in African green monkey COS7 cell membranes up to 1.5 uM using CDP-star as substrate pretreated for 5 to 10 mins followed by substrate addition and measured after 15 to 20 mins by double reciprocal plot analysis
Target sequence in this assay (P09923 whole entry, looked up): as the sequence (P09923 whole entry) above

[4] = target: T3, Alkaline phosphatase, tissue-nonspecific isozyme (Homo sapiens) (UniProt P05186); assay: Non-competitive inhibition of human TNAP expressed in African green monkey COS7 cell membranes up to 0.3 uM using CDP-star as substrate pretreated for 5 to 10 mins followed by substrate addition and measured after 15 to 20 mins by double reciprocal plot analysis
T3 sequence (whole entry): T1 sequence (P05186 whole entry)
Procedure, shortened: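 Kinetics: double reciprocal plots of initial velocity versus CDP-Star concentration at several inhibitor concentrations. Enzyme is lysate of COS-7 cells transfected with h-TNAP plasmid (lipofectamine, 5 h, 37 °C, harvested 40–72 h). Buffer 3 M DEA pH 9.8, 2.5 mM MgCl2, 0.05 mM ZnCl2. Preincubation 5–10 min at 37 °C, luminescence read 15–20 min after substrate.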

[5] = target: T3, Alkaline phosphatase, tissue-nonspecific isozyme (Homo sapiens); assay: Potency index, ratio of levamisole IC50 to test compound IC50 for human TNAP

Row | IC50 [1] [µM] | IC50 [2] [µM] | Ratio IC50 (Homo sapiens) | inhibition [3] | inhibition [4] | Ratio IC50 [5] | Compound | inhibition of growth at 100 µM (HeLa) [%]
1 | 3.19 | 9.93 | 0.3 |  |  |  | O=C1/C(=C/c2cccc(F)c2)NS(=O)(=O)c2ccccc21 | 53
2 | 1.53 | 10.6 | 0.1 |  |  |  | O=C1/C(=C/c2c(F)cccc2F)NS(=O)(=O)c2ccccc21 | 17
3 | > 200 | 7.43 | > 1 |  |  |  | O=C1/C(=C/c2ccccc2Br)NS(=O)(=O)c2ccccc21 | 53
4 | > 200 | 3.77 | > 50 |  |  |  | O=C1/C(=C/c2cccc(Cl)c2)NS(=O)(=O)c2ccccc21 | 64
5 | 4.04 | 1.53 | 2.6 |  |  |  | COc1ccc(/C=C2\NS(=O)(=O)c3ccccc3C2=O)cc1 | 11
6 | > 200 | 1.04 | > 190 | Active |  |  | COc1cccc(/C=C2\NS(=O)(=O)c3ccccc3C2=O)c1 | 39
7 | 0.66 | 1.78 | 0.4 |  |  |  | O=C1/C(=C/c2ccccc2)NS(=O)(=O)c2ccccc21 | 19
8 | 0.25 | 4.35 | 0.1 |  | Active | 80 | O=C1/C(=C/c2ccc(Cl)cc2)NS(=O)(=O)c2ccccc21 | 55
9 | > 200 | 2.55 | > 26 |  |  |  | O=C1/C(=C/c2cccc(Br)c2)NS(=O)(=O)c2ccccc21 | 65
10 | 1.43 | 3.69 | 0.4 |  |  |  | O=C1/C(=C/c2ccc(Br)cc2)NS(=O)(=O)c2ccccc21 | 59
11 |  | > 200 |  |  |  |  | c1ccc([C@H]2CN3CCSC3=N2)cc1 [LEVAMISOLE] | 
12 | > 200 |  | > 2 |  |  |  | N[C@@H](Cc1ccccc1)C(=O)O [PHENYLALANINE] | 
13 | 2.36 | 3.75 | 0.6 |  |  |  | Cc1ccccc1/C=C1\NS(=O)(=O)c2ccccc2C1=O | 7
14 | 3.57 | 1.21 | 3 |  |  |  | O=C1/C(=C/c2cccc(O)c2)NS(=O)(=O)c2ccccc21 | 15
15 | 2.59 | 1.24 | 2.1 |  |  |  | COc1ccccc1/C=C1\NS(=O)(=O)c2ccccc2C1=O | 17
16 | 1.35 | 3.06 | 0.4 |  |  |  | O=C1/C(=C/c2ccc(F)cc2)NS(=O)(=O)c2ccccc21 | 41
17 | > 200 | 4.96 | > 53 |  |  |  | O=C1/C(=C/c2ccc(Cl)cc2Cl)NS(=O)(=O)c2ccccc21 | 59
